# Test results as given in PubChem BioAssay.
# Activity calls are given as the source filed them.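 How the source made its calls, unless noted: active means GFP response above 150% of the DMSO level; inconclusive means fewer than 70 events counted for a yeast strain; inactive means the rest.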
# Experiments:
# [1] = RPL19A-GFP modulators, yeast TOR pathway, confirmation, cell-based, S. cerevisiae, flow cytometry, cherry picks, mother/daughter gates (AID 2270;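 active means GFP response below 50% of the DMSO control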); settings: S. cerevisiae RPL19A-GFP strain, 3 h, at 10 µM, stronger effect = lower value, 100 = same GFP as DMSO wells
# [2] = LAP4-GFP expression modulators in yeast, confirmation, cell-based, cherry picks, flow cytometry, mother/daughter gates (AID 2271;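 active means GFP response above 150% of the DMSO control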;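 further: ratio of sample to DMSO plate mean so 100% equals DMSO level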); settings: S. cerevisiae LAP4-GFP strain, 3 h, at 10 µM, stronger effect = higher value, 100 means same as DMSO control
# Summary of the method: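 Test system: GFP-fusion yeast strain / Amount: 0.2 OD600 cells / Buffer or medium: SC medium / Dosing: 10 µM single dose / Incubation: compound exposure 3 h at 30 °C, end-over-end rotation / Detection: HT flow cytometry, GFP fluorescence channel / Evaluation: median GFP fluorescence as percent of plate-mean DMSO wells / Control set: DMSO-only negative wells, rapamycin 400 ng/mL positive wells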
# [3] = modulators of MEP2-GFP levels in yeast, confirmation, S. cerevisiae, flow cytometry GFP, cherry picks (AID 2272;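 active means GFP response above 150% of the DMSO control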;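 further: ratio of well signal to plate DMSO mean so 100% equals DMSO level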); settings: S. cerevisiae MEP2-GFP strain, 3 h, at 10 µM, stronger effect = higher value
# [4] = AGP1-GFP expression modulators, hit retest, confirmation, cell-based, flow cytometry, S. cerevisiae, cherry picks (AID 2273);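 further: median GFP channel fluorescence over the whole cell population gate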; settings: S. cerevisiae AGP1-GFP strain, 3 h, at 10 µM
# [5] = modulators of CIT2-GFP expression in yeast, confirmation, S. cerevisiae, GFP fusion, cherry picks, mother/daughter gates (AID 2274); settings: S. cerevisiae CIT2-GFP strain, flow cytometry, 3 h, at 10 µM, stronger effect = higher value
# [6] = measured here: daughter cell gate
# [7] = measured here: mother cell gate
# [8] = measured here: daughter cell gate response
# [9] = measured here: mother cell gate response
Compound,GFP response vs DMSO [1],"GFP response vs DMSO [1, 6] [%]","GFP response vs DMSO [1, 7] [%]",GFP response relative to DMSO [2],"GFP response relative to DMSO [2, 8] [%]","GFP response relative to DMSO [2, 9] [%]",GFP response vs DMSO [3],"GFP response, % of DMSO [4]","GFP response, % of DMSO [5]","GFP response, % of DMSO [5, 6] [%]","GFP response, % of DMSO [5, 7] [%]"
COc1ccc(Br)cc1/C=N/NC(=O)Cn1nnnc1N,99.2% (inactive),97.6,103,99.2% (inactive),97.6,100,109% (inactive),95.8% (inactive),104% (inactive),103,106
Nc1ccc2nc(-c3ccc(-c4nc5ccc(N)cc5[nH]4)cc3)[nH]c2c1,99.3% (inactive),100,96.1,111% (inactive),108,94.4,112% (inactive),99.1% (inactive),108% (inactive),92.3,93.8
CCCc1[nH]nc2c1C1(C(=O)N(CC)c3ccccc31)C(C#N)=C(N)O2 (centres undefined),96.6% (inactive),95.9,96.9,96.7% (inactive),97.6,94,98.3% (inactive),98.5% (inactive),101% (inactive),99.1,101
O=C(NCc1ccncc1)C12CC3CC(CC(Cl)(C3)C1)C2,96.2% (inactive),98.1,96.8,97% (inactive),95.9,96.2,99% (inactive),99.8% (inactive),105% (inactive),105,103
S=C(Nc1ccc(Cl)cc1)Nc1ccc2cn[nH]c2c1,93.9% (inactive),96.3,93.3,106% (inactive),108,105,101% (inactive),104% (inactive),103% (inactive),100,104
N#Cc1nccnc1S(=O)(=O)c1cccs1,96.2% (inactive),99.5,94.6,166% (active),149,162,106% (inactive),96.1% (inactive),103% (inactive),103,98.2
COc1ccc(-c2[nH]ncc2N=Nc2ccccc2)cc1,96.2% (inactive),94.3,96.6,107% (inactive),104,108,94.4% (inactive),92.2% (inactive),97.2% (inactive),98.4,93.7
O=[N+]([O-])c1cc(S(=O)(=O)C(F)(F)F)ccc1Sc1nc2ccccc2s1,95.6% (inactive),95.1,93.1,184% (active),162,192,102% (inactive),88.1% (inactive),107% (inactive),105,99.7
O=[N+]([O-])c1cc(Cl)ccc1Sc1ccccn1,104% (inactive),102,103,98.2% (inactive),95.9,98.4,112% (inactive),99% (inactive),95.9% (inactive),95.6,93.2
COc1ccc(-c2noc(CCCc3ccccc3)n2)cc1OC,101% (inactive),98.7,100,96.2% (inactive),98.7,98.3,104% (inactive),104% (inactive),95.2% (inactive),94.8,96.6
Cc1cc(/C=C2/SC(=S)N(c3cccc(Cl)c3)C2=O)c(C)n1-c1cccnc1,107% (inactive),106,108,133% (inactive),125,136,135% (inactive),110% (inactive),118% (inactive),117,117
O=C1c2ccsc2SCCN1Cc1ccccc1,93.8% (inactive),92.9,94.8,112% (inactive),109,114,94.1% (inactive),101% (inactive),92.6% (inactive),91.7,90.2
Cc1cc2ccccn2c1C(=O)c1ccc([N+](=O)[O-])o1,102% (inactive),106,94.6,195% (active),182,196,132% (inactive),109% (inactive),98.4% (inactive),106,87.8
CCNC(=O)/C(C#N)=C/c1c(N(Cc2ccccc2)Cc2ccccc2)nc2ccccn2c1=O,101% (inactive),101,102,102% (inactive),101,103,110% (inactive),99.3% (inactive),105% (inactive),108,104
Cc1oc2c(CN3CCCC(C)C3)c(O)ccc2c(=O)c1-c1ccccc1 (centres undefined),102% (inactive),102,104,143% (inactive),151,141,141% (inactive),107% (inactive),147% (inactive),152,143
O=C1C(Cl)=C(N2CCN(Cc3ccccc3)CC2)C(=O)N1Cc1ccccc1,97% (inactive),98.1,98,99.5% (inactive),101,98.4,94.7% (inactive),102% (inactive),100% (inactive),101,99.3
Cc1cc(NCCN2CCOCC2)n2nc(C)c(-c3ccccc3)c2n1,98.8% (inactive),99.1,97.4,100% (inactive),95,99.5,102% (inactive),95.2% (inactive),92.1% (inactive),94.6,91
Cc1ccc(-c2nnc(NC(=O)c3ccc([N+](=O)[O-])o3)o2)c(C)c1,101% (inactive),99.3,99.8,161% (active),133,160,108% (inactive),92.3% (inactive),95.8% (inactive),99.3,91.5
S=c1[nH]nc(-c2ccco2)n1/N=C/C(Cl)=C/c1ccccc1,98.4% (inactive),98.5,98.3,129% (inactive),121,131,112% (inactive),95.6% (inactive),97.8% (inactive),100,94.5
O=C(NNC(=S)NC(=O)c1cn(-c2ccccc2)nc1-c1ccccc1)c1ccncc1,98% (inactive),101,94.8,143% (inactive),125,146,101% (inactive),99.5% (inactive),98.6% (inactive),103,96
Cc1onc(-c2ccccc2)c1C(=O)N1CCC(C)CC1,92% (inactive),93.4,91.6,103% (inactive),102,103,118% (inactive),102% (inactive),108% (inactive),105,107
CCOC(=O)c1sc(Nc2nc3c(OC)cccc3s2)nc1C,103% (inactive),77.4,69,97% (inactive),94.2,92,112% (inactive),106% (inactive),100% (inactive),90.2,90.7
C/C(=N\NC(=O)c1cc2ccccc2cc1O)c1ccccn1,106% (inactive),103,98.1,234% (active),147,231,126% (inactive),109% (inactive),132% (inactive),113,120
CCCc1[nH]nc2c1C(c1ccc(OCCN3CCOCC3)c(OCC)c1)C(C#N)=C(N)O2 (centres undefined),98.4% (inactive),98.4,98.9,90.2% (inactive),95.6,91.1,97.8% (inactive),97.8% (inactive),107% (inactive),105,108
